From ChEMBL document CHEMBL3632546 (Eur J Med Chem, 2015)
The source made the active and inactive calls. The calls are words filed in the database; no cut-off is given here.

What was measured:
Renin = molecular target: T1, Renin (Homo sapiens, UniProt P00797); assay: Inhibition of human recombinant renin preincubated for 30 mins followed by substrate addition measured after 15 mins by fluorescence analysis
T1 sequence (P00797 whole entry): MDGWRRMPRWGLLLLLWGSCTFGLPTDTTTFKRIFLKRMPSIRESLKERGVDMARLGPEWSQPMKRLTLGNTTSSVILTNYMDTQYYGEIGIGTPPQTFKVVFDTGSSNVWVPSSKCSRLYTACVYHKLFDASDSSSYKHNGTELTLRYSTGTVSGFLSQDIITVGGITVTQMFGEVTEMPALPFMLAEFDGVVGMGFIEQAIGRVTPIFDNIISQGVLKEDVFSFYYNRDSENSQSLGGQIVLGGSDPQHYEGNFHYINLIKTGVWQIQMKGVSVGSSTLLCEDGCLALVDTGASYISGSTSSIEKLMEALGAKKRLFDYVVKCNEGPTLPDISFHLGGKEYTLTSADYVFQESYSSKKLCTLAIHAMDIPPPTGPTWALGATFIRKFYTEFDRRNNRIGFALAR
Outline: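 Fluorogenic renin kit (Ex/Em 490/520 nm). Reaction started with pre-warmed renin substrate (20 µM solution) and run 15 min at 37 °C. RFU read with substrate-only wells as background. Vehicle, buffer and peptide inhibitor (10 µM solution) controls included.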

Mus musculus [1] = assay: Antihypersensitive activity in double transgenic hypertensive mouse harboring human angiotensinogen and human renin genes assessed as reduction of mean arterial blood pressure at 8.5 umol/kg, po monitored 24 hrs post dose; type: functional, organism-based
Mus musculus [2] = assay: Antihypersensitive activity in po dosed double transgenic hypertensive mouse harboring human angiotensinogen and human renin genes assessed as maximum reduction of mean arterial blood pressure monitored 24 hrs post dose; type: functional
Mus musculus [3] = assay: Antihypersensitive activity in double transgenic hypertensive mouse harboring human angiotensinogen and human renin genes assessed as reduction of mean arterial blood pressure at 17 to 34 umol/kg, po monitored 24 hrs post dose; type: functional, organism-based
Mus musculus [4] = assay: Antihypersensitive activity in po dosed double transgenic hypertensive mouse harboring human angiotensinogen and human renin genes assessed as time duration for sustained reduction of mean arterial blood pressure monitored 24 hrs post dose; type: functional
[5] = molecular target: Cathepsin D (Homo sapiens) (UniProt P07339); assay: Inhibition of human recombinant cathepsin D preincubated for 30 mins followed by substrate addition measured after 15 mins by fluorescence analysis
Mus musculus [6] = assay: Antihypersensitive activity in po dosed double transgenic hypertensive mouse harboring human angiotensinogen and human renin genes assessed as reduction of mean arterial blood pressure monitored 24 hrs post dose; type: functional, organism-based
[7] = molecular target: T2, Cathepsin E (Homo sapiens) (UniProt P14091); assay: Inhibition of human recombinant cathepsin E preincubated for 30 mins followed by substrate addition measured after 15 mins by fluorescence analysis
T2 sequence (whole entry): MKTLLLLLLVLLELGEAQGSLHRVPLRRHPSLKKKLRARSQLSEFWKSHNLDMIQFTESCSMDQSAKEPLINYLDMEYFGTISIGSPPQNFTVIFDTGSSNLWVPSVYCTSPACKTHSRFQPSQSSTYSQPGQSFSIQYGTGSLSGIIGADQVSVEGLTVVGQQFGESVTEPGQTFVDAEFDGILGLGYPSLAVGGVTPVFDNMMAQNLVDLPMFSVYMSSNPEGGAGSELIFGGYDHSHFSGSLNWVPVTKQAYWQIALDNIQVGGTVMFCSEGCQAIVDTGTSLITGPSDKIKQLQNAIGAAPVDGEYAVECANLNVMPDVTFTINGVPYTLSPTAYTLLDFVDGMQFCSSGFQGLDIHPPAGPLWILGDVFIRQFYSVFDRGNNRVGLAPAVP

Chain of Cathepsin D (Homo sapiens) (P07339 65-162 limits assumed): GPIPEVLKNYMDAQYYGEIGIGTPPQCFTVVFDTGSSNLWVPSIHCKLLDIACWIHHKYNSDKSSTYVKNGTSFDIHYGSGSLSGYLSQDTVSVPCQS
Chain of Cathepsin D (Homo sapiens) (P07339 169-412 limits assumed): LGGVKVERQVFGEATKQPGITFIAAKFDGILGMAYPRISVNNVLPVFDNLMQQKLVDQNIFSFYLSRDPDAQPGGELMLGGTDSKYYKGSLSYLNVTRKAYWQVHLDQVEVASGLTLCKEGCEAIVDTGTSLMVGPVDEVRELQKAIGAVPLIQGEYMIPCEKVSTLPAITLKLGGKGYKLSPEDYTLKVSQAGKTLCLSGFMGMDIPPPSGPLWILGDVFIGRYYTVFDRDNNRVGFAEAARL

| SMILES | IC50 (Renin) | further results |
| --- | --- | --- |
| COCCCOc1cc(C[C@@H](C[C@H](N)[C@@H](O)C[C@H](C(=O)NCCc2ccccc2Cl)C(C)C)C(C)C)ccc1OC | 27.7 nM |  |
| COCCCOc1cc(C[C@@H](C[C@H](N)[C@@H](O)C[C@H](C(=O)NCCc2ccccn2)C(C)C)C(C)C)ccc1OC | 2.6 nM |  |
| COCCCOc1cc(C[C@@H](C[C@H](N)[C@@H](O)C[C@H](C(=O)NCC(C)(C)Cn2cc(-c3ccc(C)cc3)nn2)C(C)C)C(C)C)ccc1OC | 13.1 nM |  |
| COCCCOc1cc(C[C@@H](C[C@H](N)[C@@H](O)C[C@H](C(=O)NCC(C)(C)C(N)=O)C(C)C)C(C)C)ccc1OC |  | Activity (Mus musculus [1]): Active |
| COCCCOc1cc(C[C@@H](C[C@H](N)[C@@H](O)C[C@H](C(=O)NCC(C)(C)Cc2ccc3ccccc3c2)C(C)C)C(C)C)ccc1OC | 11.2 nM |  |
| COCCCOc1cc(C[C@@H](C[C@H](N)[C@@H](O)C[C@H](C(=O)N[C@@H](C)c2ccc(Br)cc2)C(C)C)C(C)C)ccc1OC | 20.9 nM |  |
| COCCCOc1cc(C[C@@H](C[C@H](N)[C@@H](O)C[C@H](C(=O)NCC(C)(C)Cc2ccc(OC(F)(F)F)cc2)C(C)C)C(C)C)ccc1OC | 13.4 nM |  |
| COCCCOc1cc(C[C@@H](C[C@H](N)[C@@H](O)C[C@H](C(=O)NCC(C)(C)Cc2c(F)cccc2F)C(C)C)C(C)C)ccc1OC | 16.1 nM |  |
| COCCCOc1cc(C[C@@H](C[C@H](N)[C@@H](O)C[C@H](C(=O)NCC(C)(C)Cc2cccc(OC)c2)C(C)C)C(C)C)ccc1OC | 12.3 nM |  |
| COCCCOc1cc(C[C@@H](C[C@H](N)[C@@H](O)C[C@H](C(=O)N[C@H](C)c2ccc(Cl)cc2)C(C)C)C(C)C)ccc1OC | 30 nM |  |
| COCCCOc1cc(C[C@@H](C[C@H](N)[C@@H](O)C[C@H](C(=O)NCCc2cccc(OC)c2)C(C)C)C(C)C)ccc1OC | 7.2 nM |  |
| COCCCOc1cc(C[C@@H](C[C@H](N)[C@@H](O)C[C@H](C(=O)NCC(C)(C)Cc2cccc(F)c2)C(C)C)C(C)C)ccc1OC | 9.8 nM |  |
| COCCCOc1cc(C[C@@H](C[C@H](N)[C@@H](O)C[C@H](C(=O)NCC(C)(C)Cc2cc(F)ccc2F)C(C)C)C(C)C)ccc1OC | 12.4 nM |  |
| COCCCOc1cc(C[C@@H](C[C@H](N)[C@@H](O)C[C@H](C(=O)NCC(C)(C)Cc2cccc(Cl)c2)C(C)C)C(C)C)ccc1OC | 9.8 nM |  |
| COCCCOc1cc(C[C@@H](C[C@H](N)[C@@H](O)C[C@H](C(=O)N[C@H](C)c2ccc(Br)cc2)C(C)C)C(C)C)ccc1OC | 33.7 nM |  |
| COCCCOc1cc(C[C@@H](C[C@H](N)[C@@H](O)C[C@H](C(=O)NCC(C)(C)CCOc2ccccc2)C(C)C)C(C)C)ccc1OC | 8.5 nM |  |
| COCCCOc1cc(C[C@@H](C[C@H](N)[C@@H](O)C[C@H](C(=O)NCC(C)(C)Cn2cc(-c3ccccn3)nn2)C(C)C)C(C)C)ccc1OC | 1.5 nM |  |
| COCCCOc1cc(C[C@@H](C[C@H](N)[C@@H](O)C[C@H](C(=O)NCC(C)(C)Cc2ccncc2)C(C)C)C(C)C)ccc1OC | 1.5 nM |  |
| COCCCOc1cc(C[C@@H](C[C@H](N)[C@@H](O)C[C@H](C(=O)NCC(C)(C)CCN2CCOCC2)C(C)C)C(C)C)ccc1OC | 1.8 nM |  |
| COCCCOc1cc(C[C@@H](C[C@H](N)[C@@H](O)C[C@H](C(=O)NCCc2ccc3c(c2)OCO3)C(C)C)C(C)C)ccc1OC | 11 nM |  |
| COCCCOc1cc(C[C@@H](C[C@H](N)[C@@H](O)C[C@H](C(=O)NCC(C)(C)Cc2ccc(OC)cc2)C(C)C)C(C)C)ccc1OC | 10.2 nM |  |
| COCCCOc1cc(C[C@@H](C[C@H](N)[C@@H](O)C[C@H](C(=O)NCC(C)(C)Cc2ccccc2F)C(C)C)C(C)C)ccc1OC | 9.2 nM |  |
| COCCCOc1cc(C[C@@H](C[C@H](N)[C@@H](O)C[C@H](C(=O)N[C@@H](C)c2ccc(Cl)cc2)C(C)C)C(C)C)ccc1OC | 15.2 nM |  |
| COCCCOc1cc(C[C@@H](C[C@H](N)[C@@H](O)C[C@H](C(=O)NCC(C)(C)Cc2ccccc2)C(C)C)C(C)C)ccc1OC | 34 nM |  |
| COCCCOc1cc(C[C@@H](C[C@H](N)[C@@H](O)C[C@H](C(=O)NCC(C)(C)Cn2cc(-c3ccccc3)nn2)C(C)C)C(C)C)ccc1OC | 5 nM |  |
| COCCCOc1cc(C[C@@H](C[C@H](N)[C@@H](O)C[C@H](C(=O)NCC(C)(C)Cc2cccnc2)C(C)C)C(C)C)ccc1OC | 2.2 nM |  |

Now from value to compound, other results behind:

| IC50 (Renin) | SMILES | further results |
| --- | --- | --- |
| 1.9 nM | COCCCOc1cc(C[C@@H](C[C@H](N)[C@@H](O)C[C@H](C(=O)NCC(C)(C)Cn2cc(CN(C)C)nn2)C(C)C)C(C)C)ccc1OC |  |
| 0.9 nM | COCCCOc1cc(C[C@@H](C[C@H](N)[C@@H](O)C[C@H](C(=O)NCC(C)(C)Cn2cc(CO)nn2)C(C)C)C(C)C)ccc1OC |  |
| 1.6 nM | COCCCOc1cc(C[C@@H](C[C@H](N)[C@@H](O)C[C@H](C(=O)NCC(C)(C)Cn2cc(C3CC3)nn2)C(C)C)C(C)C)ccc1OC |  |
| 2 nM | COCCCOc1cc(C[C@@H](C[C@H](N)[C@@H](O)C[C@H](C(=O)NCC(C)(C)Cn2ccnn2)C(C)C)C(C)C)ccc1OC |  |
| 17.1 nM | CCCCCCc1cn(CC(C)(C)CNC(=O)[C@@H](C[C@H](O)[C@@H](N)C[C@H](Cc2ccc(OC)c(OCCCOC)c2)C(C)C)C(C)C)nn1 |  |
| 5.8 nM | CCCCc1cn(CC(C)(C)CNC(=O)[C@@H](C[C@H](O)[C@@H](N)C[C@H](Cc2ccc(OC)c(OCCCOC)c2)C(C)C)C(C)C)nn1 |  |
| 7 nM | COCCCOc1cc(C[C@@H](C[C@H](N)[C@@H](O)C[C@H](C(=O)NCC(C)(C)Cn2cc(C(C)(C)C)nn2)C(C)C)C(C)C)ccc1OC |  |
| 0.7 nM | COCCCOc1cc(C[C@@H](C[C@H](N)[C@@H](O)C[C@H](C(=O)NCC(C)(C)Cn2cc(CCO)nn2)C(C)C)C(C)C)ccc1OC.Cl | Activity (Mus musculus [2]): 40 mmHg; Activity (Mus musculus [1]): Active; Activity (Mus musculus [3]): Active; Time (Mus musculus [4]): 14 h; inhibition [5]: inactive; Activity (Mus musculus [6]): Dose-dependent effect; inhibition [7]: inactive |
| 1.1 nM | COCCCOc1cc(C[C@@H](C[C@H](N)[C@@H](O)C[C@H](C(=O)NCC(C)(C)Cn2cc(CN3CCOCC3)nn2)C(C)C)C(C)C)ccc1OC |  |
| 2.1 nM | CCN(CC)Cc1cn(CC(C)(C)CNC(=O)[C@@H](C[C@H](O)[C@@H](N)C[C@H](Cc2ccc(OC)c(OCCCOC)c2)C(C)C)C(C)C)nn1 |  |
| 5.2 nM | COCCCOc1cc(C[C@@H](C[C@H](N)[C@@H](O)C[C@H](C(=O)NCC(C)(C)Cn2cc(C3(O)CCCC3)nn2)C(C)C)C(C)C)ccc1OC |  |
| 2.7 nM | COCCCOc1cc(C[C@@H](C[C@H](N)[C@@H](O)C[C@H](C(=O)NCC(C)(C)Cn2cc(CN(C(C)C)C(C)C)nn2)C(C)C)C(C)C)ccc1OC |  |
| 1 nM | COCCCOc1cc(C[C@@H](C[C@H](N)[C@@H](O)C[C@H](C(=O)NCC(C)(C)Cn2cc(CN3CCCCC3)nn2)C(C)C)C(C)C)ccc1OC |  |
| 1.1 nM | COCCCOc1cc(C[C@@H](C[C@H](N)[C@@H](O)C[C@H](C(=O)NCC(C)(C)Cn2cc(C(C)O)nn2)C(C)C)C(C)C)ccc1OC (stereo partly drawn) |  |
| 15.5 nM | COCCCOc1cc(C[C@@H](C[C@H](N)[C@@H](O)C[C@H](C(=O)NCC(C)(C)CC2CCCCC2)C(C)C)C(C)C)ccc1OC |  |
